Results pooled from the literature.
AKR1C2: Aldo-keto reductase family 1 member C2 (AKR1C2, Homo sapiens, UniProt P52895)
Neuronal acetylcholine receptor; alpha3/beta2: Neuronal acetylcholine receptor; alpha3/beta2 (Rattus norvegicus, UniProt P04757+P12390)

| Structure (SMILES) | target | test | conditions | IC50 |
| --- | --- | --- | --- | --- |
| O=C(O)C(F)F | AKR1C2 | enzyme activity, inhibitor, fluorescence |  | > 50 µM |
| COc1ccc2[nH]c3c(c2c1)CCN(C)CC3 | Neuronal acetylcholine receptor; alpha3/beta2 | ion current, antagonist, two-electrode voltage clamp | oocytes | 28.3 µM |
| COC(=O)c1cc(N(C)C(=O)c2ccn3ncc(-c4ccc(C(=O)O)cc4)c3c2)ccc1Cl | Vascular endothelial growth factor receptor 1 (FLT1, Homo sapiens, UniProt P17948) | enzyme activity, inhibitor |  | > 30 µM |
| COc1ccc2c3c([nH]c2c1)CCN(C)CC3 | Neuronal acetylcholine receptor; alpha3/beta2 | ion current, antagonist, two-electrode voltage clamp | oocytes | 27.6 µM |
| CC[C@H](C)[C@H](NC(C)=O)C(=O)N[C@@H](CCC(=O)O)C(=O)N[C@H](C(=O)N[C@H](C=O)CC(=O)O)[C@@H](C)O | Caspase-4 (Casp4, Mus musculus, UniProt P70343) | enzyme activity, inhibitor |  | 0.162 µM |
| O=C(O)C(F)(OC(F)(F)C(F)(F)C(F)(F)F)C(F)(F)F (centres unmarked) | AKR1C2 | enzyme activity, inhibitor, fluorescence |  | 13.8 µM |
| CNC(=O)c1ccc(-c2cnn3ccc(C(=O)N(C)c4ccc(Cl)c(C(=O)OC)c4)cc23)cc1 | Serine/threonine-protein kinase Nek11 (NEK11, Homo sapiens, UniProt Q8NG66) | enzyme activity, inhibitor |  | > 30 µM |
| O=C(NC[C@H]1C[C@@H]2CCN1C[C@@H]2CN1C[C@@H]2C[C@H](C1)c1cccc(=O)n1C2)c1ccc2c(c1)OCO2 | Atypical kinase COQ8A, mitochondrial (COQ8A, Homo sapiens, UniProt Q8NI60) | ligand displacement, TR-FRET |  | 13.7 µM |
